13 compounds from ChEMBL document CHEMBL1128218, “New alpha-thiol dipeptide dual inhibitors of angiotensin-I converting enzyme and neutral endopeptidase EC 3.4.24.11” (J Med Chem, 1995) can be followed below.

Experiment [1] concerns the target T1, Neprilysin (Rattus norvegicus, UniProt P07861).
T1 sequence (P07861 whole entry): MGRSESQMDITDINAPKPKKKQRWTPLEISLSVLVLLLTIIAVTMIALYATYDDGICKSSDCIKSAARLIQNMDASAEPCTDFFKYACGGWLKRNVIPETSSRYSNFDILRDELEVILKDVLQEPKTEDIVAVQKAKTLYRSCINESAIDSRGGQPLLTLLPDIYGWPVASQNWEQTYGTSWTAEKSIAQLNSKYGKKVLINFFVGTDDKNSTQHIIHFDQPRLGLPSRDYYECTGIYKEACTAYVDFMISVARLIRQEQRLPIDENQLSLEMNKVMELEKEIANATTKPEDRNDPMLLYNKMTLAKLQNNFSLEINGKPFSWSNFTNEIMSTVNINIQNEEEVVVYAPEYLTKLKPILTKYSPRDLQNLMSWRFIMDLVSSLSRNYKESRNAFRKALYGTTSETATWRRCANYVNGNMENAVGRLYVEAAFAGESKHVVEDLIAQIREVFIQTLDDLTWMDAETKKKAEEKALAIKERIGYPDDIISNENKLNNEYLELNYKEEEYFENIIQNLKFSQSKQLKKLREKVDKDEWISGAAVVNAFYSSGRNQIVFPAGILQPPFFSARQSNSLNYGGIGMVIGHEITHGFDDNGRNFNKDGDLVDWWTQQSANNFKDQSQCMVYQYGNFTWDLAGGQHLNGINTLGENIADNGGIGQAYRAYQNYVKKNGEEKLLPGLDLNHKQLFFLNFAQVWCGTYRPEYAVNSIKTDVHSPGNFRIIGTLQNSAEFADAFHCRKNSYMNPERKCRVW
Description: Evaluation of in vitro inhibitory activity against Neutral endopeptidase. In a few lines: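 Rat kidney cortex membrane homogenate (4.2 μg protein) preincubated 10 min at 25 °C with increasing inhibitor concentrations. Then 500 μM GAAP (final) in 50 mM Tris pH 7.4 with leucine aminopeptidase M, 25 min at 25 °C. Done in duplicate; IC50 from curves of seven points near the IC50.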

For experiment [2], the target named is T2, Angiotensin-converting enzyme (Rattus norvegicus) (UniProt P47820).
T2 sequence (whole entry): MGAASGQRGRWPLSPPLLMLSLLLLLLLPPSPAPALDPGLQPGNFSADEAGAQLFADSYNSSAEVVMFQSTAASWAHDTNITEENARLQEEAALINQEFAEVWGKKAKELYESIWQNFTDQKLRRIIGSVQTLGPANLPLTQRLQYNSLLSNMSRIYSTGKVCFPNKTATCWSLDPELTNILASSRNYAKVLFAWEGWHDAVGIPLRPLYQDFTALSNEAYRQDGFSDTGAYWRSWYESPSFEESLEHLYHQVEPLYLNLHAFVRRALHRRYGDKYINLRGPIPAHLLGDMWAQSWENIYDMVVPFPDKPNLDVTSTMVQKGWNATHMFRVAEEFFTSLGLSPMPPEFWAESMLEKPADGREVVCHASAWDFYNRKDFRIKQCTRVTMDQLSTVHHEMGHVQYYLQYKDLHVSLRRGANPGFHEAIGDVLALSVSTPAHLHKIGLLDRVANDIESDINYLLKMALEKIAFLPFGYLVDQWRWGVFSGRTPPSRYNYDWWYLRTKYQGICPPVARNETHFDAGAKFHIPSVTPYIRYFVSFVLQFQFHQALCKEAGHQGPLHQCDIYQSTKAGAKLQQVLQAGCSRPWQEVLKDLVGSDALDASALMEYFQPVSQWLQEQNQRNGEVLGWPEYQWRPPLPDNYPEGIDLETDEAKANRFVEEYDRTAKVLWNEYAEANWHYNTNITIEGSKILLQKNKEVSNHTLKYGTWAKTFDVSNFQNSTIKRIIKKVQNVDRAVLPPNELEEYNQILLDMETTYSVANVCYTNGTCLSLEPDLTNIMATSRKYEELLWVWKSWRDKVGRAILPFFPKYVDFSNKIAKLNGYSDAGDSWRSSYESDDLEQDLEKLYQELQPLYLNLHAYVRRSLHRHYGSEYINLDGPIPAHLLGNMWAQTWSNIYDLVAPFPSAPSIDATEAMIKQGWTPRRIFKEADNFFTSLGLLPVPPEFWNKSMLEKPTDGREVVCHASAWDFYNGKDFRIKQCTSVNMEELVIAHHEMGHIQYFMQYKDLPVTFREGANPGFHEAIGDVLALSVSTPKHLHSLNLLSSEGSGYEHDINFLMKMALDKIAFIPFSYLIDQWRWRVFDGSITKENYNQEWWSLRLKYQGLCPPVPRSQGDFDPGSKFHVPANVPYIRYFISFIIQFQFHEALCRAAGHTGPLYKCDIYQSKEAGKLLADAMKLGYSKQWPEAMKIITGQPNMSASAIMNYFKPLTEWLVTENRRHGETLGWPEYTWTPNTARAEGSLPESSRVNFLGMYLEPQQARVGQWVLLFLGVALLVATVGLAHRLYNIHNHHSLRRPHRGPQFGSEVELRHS
Kind of experiment: Evaluation of plasma inhibition of Angiotensin I converting enzyme activity in conscious rat 4 hours after intravenous administration at a dose of 10 mg/kg. It counts as functional, organism-based. On the set-up: dose 10 mg/kg. In a few lines: (§1)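 Male conscious normotensive Sprague-Dawley rats (275-390 g) fitted the day before with femoral arterial and venous catheters under methohexital anesthesia. Three angiotensin-I challenges (300 ng/kg iv) given as baseline. Compound given iv, ia or po (12.3 mg/kg po dose in 3% cornstarch at 1 mg/mL), then AI challenges repeated at set times. Pressor response compared with the mean baseline response and expressed as % inhibition.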

In experiment [3] the target is T2, Angiotensin-converting enzyme (Rattus norvegicus). Kind of experiment: Evaluation of plasma inhibition of Angiotensin I converting enzyme activity in conscious rat 6 hours after intravenous administration at a dose of 10 mg/kg. It counts as functional, organism-based. On the set-up: dose 10 mg/kg. In a few lines: as §1
For experiment [4] the target is unchanged. Kind of experiment: Evaluation of plasma inhibition of Angiotensin I converting enzyme activity in conscious rat 1 hour after intravenous administration at a dose of 10 mg/kg. It counts as functional, organism-based. On the set-up: dose 10 mg/kg. In a few lines: as §1
Experiment [5] shares this target. Description: Evaluation of plasma inhibition of Angiotensin I converting enzyme activity in conscious rat 4 hour after oral administration at a dose of 10 mg/kg. On the set-up: dose 10 mg/kg. It counts as functional, organism-based.
Experiment [6] shares this target. Kind of experiment: Evaluation of plasma inhibition of Angiotensin I converting enzyme activity in conscious rat 6 hour after oral administration at a dose of 10 mg/kg. Format: functional, organism-based. On the set-up: dose 10 mg/kg. The essentials:
as §1

The target is the same in experiment [7]. Kind of experiment: Evaluation of plasma inhibition of Angiotensin I converting enzyme activity in conscious rat 2 hour after oral administration at a dose of 10 mg/kg. It counts as functional, organism-based. On the set-up: dose 10 mg/kg.
For experiment [8] the target is unchanged. Description: Evaluation of plasma inhibition of Angiotensin I converting enzyme activity in conscious rat 1 hour after oral administration at a dose of 10 mg/kg. On the set-up: dose 10 mg/kg. Format: functional, organism-based.

By IC50 is commonly meant the concentration needed to halve the response being measured. As usually defined, the inhibition is how much of the control response was suppressed.

Regarding `CC(C)[C@H](S)C(=O)NC1(C(=O)N[C@@H](Cc2ccc(F)cc2)C(=O)O)CCCC1`, it took 1.8 nM to reach half-maximal inhibition in experiment [1] (IC50). Besides, the inhibition is 38% in experiment [2], 28% in experiment [3] and 85% in experiment [4].

`O=C(O)[C@H](Cc1ccc(O)cc1)NC(=O)C1(NC(=O)[C@@H](S)Cc2ccccc2)CCCC1` displayed an IC50 in experiment [1] of 3 nM. The inhibition in experiment [2] turned out to be 43%; in experiment [3], 17%; in experiment [4], 86%.

Take `CC(C)[C@H](S)C(=O)NC(C)(C)C(=O)N[C@@H](Cc1ccc(O)cc1)C(=O)O`: in experiment [1], half-maximal inhibition (IC50) was put at 9.2 nM. Besides, the inhibition in experiment [2] amounted to 69%; in experiment [3] it was 67%; in experiment [4] it was 88%.

`CC(C)[C@H](S)C(=O)NC1(C(=O)N[C@@H](Cc2ccc(O)cc2)C(=O)O)CCCC1`: the IC50 in experiment [1] was 1.5 nM. For the same compound, the inhibition in experiment [2] worked out at 83%; in experiment [5], 36%; in experiment [6], 15%; in experiment [3], 68%; in experiment [4] it was 90%; in experiment [7], 59%. Moreover, the inhibition in experiment [8] worked out at 48%.

`CC(C)[C@H](S)C(=O)NC1(C(=O)N[C@@H](Cc2c[nH]c3ccccc23)C(=O)O)CCCC1`: in experiment [1], it took 2.1 nM to reach half-maximal inhibition (IC50). For the same compound, the inhibition in experiment [2] was 86%; in experiment [5], 29%; in experiment [6] it was 26%; in experiment [3] it was 82%; in experiment [4], 98%; in experiment [7], 50%. This compound had an inhibition in experiment [8] of 45%.

On to `CC(C)[C@H](S)C(=O)NC1(C(=O)N[C@@H](Cc2cccs2)C(=O)O)CCCC1`, for which inhibition in experiment [1] was half-maximal at 1.5 nM (IC50). Moreover, the figures for the inhibition in experiment [2], in experiment [3] and in experiment [4] were 44%, 29% and 79%, respectively.

Consider `O=C(CS)NC1(C(=O)N[C@@H](Cc2ccc(O)cc2)C(=O)O)CCCC1`, for which the IC50 in experiment [1] is 15 nM. Also, the inhibition amounted to 7% in experiment [2] and 44% in experiment [4].

With `CC(C)[C@H](S)C(=O)NC1(C(=O)N[C@@H](Cc2ccccn2)C(=O)O)CCCC1`, the IC50 in experiment [1] turned out to be 3 nM. For the same compound, the inhibition is 28% in experiment [2], 17% in experiment [3] and 73% in experiment [4].

`CC(C)[C@H](S)C(=O)NC1(C(=O)N[C@@H](Cc2ccc(O)cc2)C(=O)O)CCOCC1` came in with an IC50 in experiment [1] of 6.4 nM. Further, the figures for the inhibition in experiment [2] and in experiment [4] were 4% and 43%, respectively.

Consider `CC(C)[C@H](S)C(=O)NC1(C(=O)N[C@@H](CCc2ccccc2)C(=O)O)CCCC1`, for which the IC50 in experiment [1] is 1.2 nM. The inhibition in experiment [2] is 79%; in experiment [3], 75%; in experiment [4], 72%.

Turning to `CC(C)[C@H](S)C(=O)NC1(C(=O)N[C@@H](Cc2ccc(O)cc2)C(=O)O)Cc2ccccc2C1`, in experiment [1], the midpoint of inhibition, the IC50, lay at 25 nM. For the same compound, the inhibition in experiment [2] stood at 24%; in experiment [3] it was 9%; in experiment [4], 86%.

In experiment [1], `CC(C)[C@H](S)C(=O)NC1(C(=O)N[C@@H](Cc2ccc(O)cc2)C(=O)O)CC1` yielded an IC50 of 5 nM. The inhibition was 30% in experiment [2], 17% in experiment [3] and 91% in experiment [4].

In the case of `CC(C)[C@H](S)C(=O)NC1(C(=O)N[C@@H](Cc2ccsc2)C(=O)O)CCCC1`, 2.6 nM corresponded to half-maximal inhibition in experiment [1] (IC50). Also, the figures for the inhibition in experiment [2], in experiment [3] and in experiment [4] were 87%, 71% and 97%, respectively.
